From ChEMBL document CHEMBL4411280, “Synthesis, structure activity relationship and in vitro anti-influenza virus activity of novel polyphenol-pentacyclic triterpene conjugates” (Eur J Med Chem, 2019)
The source made the active and inactive calls. The calls are words filed in the database; no cut-off is given here.

Legend:
MDCK = assay: Cytotoxicity against MDCK cells at 50 uM after 40 hrs by CellTiter-Glo assay; type: cell-based, Canis lupus familiaris; conditions: dog
Method in brief: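 Single-concentration toxicity screen at 50 μM final on MDCK cells for 40 h, read by CellTiter-Glo. 0.5% DMSO final as negative control. Triplicate experiments, standard deviations shown.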

Influenza A virus [1] = assay: Antiviral activity against Influenza A virus A/WSN/33/H1N1 infected in MDCK cells assessed as reduction in virus-induced cytopathic effect at 50 uM after 40 hrs by CellTiter-Glo assay; type: functional, organism-based
Method in brief: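 Single-concentration screen at 50 μM final. MDCK cells infected with A/WSN/33 (H1N1) at MOI 0.1 in DMEM/1% FBS with TPCK-trypsin for 40 h, viability by CellTiter-Glo. 0.5% DMSO final as negative control, oseltamivir as positive control. Triplicate experiments, standard deviations shown.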

Influenza A virus [2] = assay: Antiviral activity against Influenza A virus A/WSN/33/H1N1 infected in MDCK cells assessed as reduction in virus-induced cytopathic effect after 40 hrs by CellTiter-Glo assay; type: functional, organism-based; conditions: A/WSN/33/H1N1, MDCK
Method in brief: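 MDCK cells seeded overnight, infected with influenza A/WSN/33 (H1N1) at MOI 0.1. Kept in DMEM with 1% FBS, test compound, TPCK-treated trypsin and 1% final DMSO for 40 h. Cell viability read by CellTiter-Glo luminescence. IC50 taken from dose-response.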

[3] = Cytotoxicity against MDCK cells after 40 hrs by CellTiter-Glo assay; type: cell-based, Canis lupus familiaris; conditions: dog
Method in brief: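 MDCK cells grown overnight in medium with 1% FBS, then exposed to increasing compound concentrations for 40 h. Viability measured by CellTiter-Glo luminescence, and CC50 derived from it.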

[4] = molecular target: Hemagglutinin (Influenza A virus (A/Puerto Rico/8/1934(H1N1)), UniProt P03452); assay: Binding affinity to recombinant Influenza A virus (A/California/04/2009 (H1N1)) hemagglutinin by SPR assay
Method in brief: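 HA immobilised on the sensor chip to about 16,000 RU. Compounds injected as analytes at various concentrations in PBS-P running buffer (10 mM phosphate, 2.7 mM KCl, 137 mM NaCl, 0.05% P20, […]), with 60 s contact and 60 s dissociation. KD determined.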

[5] = molecular target: Hemagglutinin (Influenza A virus) (UniProt B4URE7); assay: Inhibition of Influenza A virus A/WSN/33/H1N1 HA-mediated hemagglutination of chicken RBC measured after 30 mins
Method in brief: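 Compound serially diluted 3-fold in saline and mixed with an equal volume of A/WSN/33 virus (2 HA units). Freshly prepared chicken RBCs (1% v/v in saline) added. Incubated 30 min at room temperature, then agglutination scored visually. PBS as negative control, anti-HA antibody tested in parallel.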

Hemagglutinin (Influenza A virus (A/Puerto Rico/8/1934(H1N1)), UniProt P03452), sequence (P03452 whole entry): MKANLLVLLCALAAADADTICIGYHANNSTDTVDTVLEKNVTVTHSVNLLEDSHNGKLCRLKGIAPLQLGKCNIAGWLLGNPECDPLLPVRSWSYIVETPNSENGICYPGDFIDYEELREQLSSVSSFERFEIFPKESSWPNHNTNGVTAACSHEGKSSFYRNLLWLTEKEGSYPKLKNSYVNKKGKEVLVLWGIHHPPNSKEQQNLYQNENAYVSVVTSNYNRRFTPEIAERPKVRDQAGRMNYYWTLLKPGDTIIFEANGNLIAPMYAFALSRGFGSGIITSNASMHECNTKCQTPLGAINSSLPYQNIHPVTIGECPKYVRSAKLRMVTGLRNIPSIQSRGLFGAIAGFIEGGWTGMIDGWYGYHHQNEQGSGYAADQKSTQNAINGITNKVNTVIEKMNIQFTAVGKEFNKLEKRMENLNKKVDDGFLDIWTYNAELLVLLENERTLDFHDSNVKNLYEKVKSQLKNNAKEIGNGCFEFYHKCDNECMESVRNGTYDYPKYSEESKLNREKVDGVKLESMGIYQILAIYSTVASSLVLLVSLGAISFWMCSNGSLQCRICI
Hemagglutinin (Influenza A virus), sequence (B4URE7 as listed by the source): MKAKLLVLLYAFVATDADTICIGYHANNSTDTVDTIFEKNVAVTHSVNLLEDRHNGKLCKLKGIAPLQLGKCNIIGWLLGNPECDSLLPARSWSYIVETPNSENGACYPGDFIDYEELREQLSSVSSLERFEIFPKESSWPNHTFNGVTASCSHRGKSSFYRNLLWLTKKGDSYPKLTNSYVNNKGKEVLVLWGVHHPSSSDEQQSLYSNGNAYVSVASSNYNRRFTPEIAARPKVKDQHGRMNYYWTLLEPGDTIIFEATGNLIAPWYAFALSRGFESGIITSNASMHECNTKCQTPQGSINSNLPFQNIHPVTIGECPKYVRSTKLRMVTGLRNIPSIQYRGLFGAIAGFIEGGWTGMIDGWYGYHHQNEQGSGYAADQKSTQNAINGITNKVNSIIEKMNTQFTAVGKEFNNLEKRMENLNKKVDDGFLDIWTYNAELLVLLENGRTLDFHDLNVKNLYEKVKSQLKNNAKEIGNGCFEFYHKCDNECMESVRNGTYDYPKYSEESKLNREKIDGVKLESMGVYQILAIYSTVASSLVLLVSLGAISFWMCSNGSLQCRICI

For `C[C@H]1[C@H](C)CC[C@]2(C(=O)NCCNC(=O)/C=C/c3ccccc3)CC[C@]3(C)C(=CC[C@@H]4[C@@]5(C)CC[C@H](O)C(C)(C)[C@@H]5CC[C@]43C)[C@H]12`, the Activity (MDCK) was “Non-Toxic”, the Activity (Influenza A virus [1]) was “Active” and the IC50 (Influenza A virus [2]) was 18.3 µM. For the same compound, the CC50 at 40 h [3] was over 100 µM.
In the case of `C=C(C)[C@@H]1CC[C@]2(C(=O)NCCNC(=O)/C=C/c3ccc(O)cc3)CC[C@]3(C)[C@H](CC[C@@H]4[C@@]5(C)CC[C@H](O)C(C)(C)[C@@H]5CC[C@]43C)[C@@H]12`, the Activity (MDCK) is reported as “Non-Toxic”, the Activity (Influenza A virus [1]) is reported as “Active” and the IC50 (Influenza A virus [2]) is reported as 15.7 µM. It also gave a CC50 at 40 h [3] of over 100 µM.
In the case of `CC1(C)CC[C@]2(C(=O)NCCNC(=O)c3ccccc3O)CC[C@]3(C)C(=CC[C@@H]4[C@@]5(C)CC[C@H](O)C(C)(C)[C@@H]5CC[C@]43C)[C@@H]2C1`, the Activity (MDCK) is reported as “Non-Toxic”, the Activity (Influenza A virus [1]) is reported as “Active” and the IC50 (Influenza A virus [2]) is reported as 7.65 µM. It also gave a CC50 at 40 h [3] of over 100 µM and a Kd [4] of 36 µM.
`C[C@H]1[C@H](C)CC[C@]2(C(=O)O)CC[C@]3(C)C(=CC[C@@H]4[C@@]5(C)CC[C@H](O)C(C)(C)[C@@H]5CC[C@]43C)[C@H]12` [URSOLIC ACID] gave a Kd [4] of 46.5 µM.
With `C[C@H]1[C@H](C)CC[C@]2(C(=O)NCCNC(=O)c3ccccc3O)CC[C@]3(C)C(=CC[C@@H]4[C@@]5(C)CC[C@H](O)C(C)(C)[C@@H]5CC[C@]43C)[C@H]12` the Activity (MDCK) was “Non-Toxic”, the Activity (Influenza A virus [1]) was “Active” and the IC50 (Influenza A virus [2]) was 5.8 µM. For the same compound, the CC50 at 40 h [3] was over 100 µM, the inhibition [5] was “Dose-dependent effect” and the Kd [4] was 15.6 µM.
